Tests used:
[1] = test system: Human gammaherpesvirus 4; experiment: Inhibitory effect on TPA-induced Epstein-Barr virus early antigen activation in Raji cells at 100 mol ratio/32 pmol TPA relative to TPA; format: functional; set-up: scale not given: the % may be the effect or the level left
How it was run: (§1)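 Raji cells induced with TPA at 32 pmol (20 ng), taken as 100%. Compounds given as molar ratio to TPA. EBV-EA induction is scored against this TPA-only positive control. Raji cell viability is reported as a percentage. IC50 is the molar ratio to TPA giving 50% inhibition of the positive control.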

[2] = test system: Human gammaherpesvirus 4; experiment: Inhibitory effect on TPA-induced Epstein-Barr virus early antigen activation in Raji cells at 1000 mol ratio/32 pmol TPA relative to TPA; format: functional; set-up: scale not given: the % may be the effect or the level left; how it was run: as §1
[3] = test system: Human gammaherpesvirus 4; experiment: Inhibitory effect on TPA-induced Epstein-Barr virus early antigen activation in Raji cells at 500 mol ratio/32 pmol TPA relative to TPA; format: functional; set-up: scale not given: the % may be the effect or the level left; how it was run: as §1
[4] = test system: Human gammaherpesvirus 4; experiment: Inhibitory effect on TPA-induced Epstein-Barr virus early antigen activation in Raji cells at 10 mol ratio/32 pmol TPA relative to TPA; format: functional; set-up: scale not given: the % may be the effect or the level left; how it was run: as §1
[5] = test system: Raji; experiment: Cell viability of Raji cells at 1000 mol ratio/32 pmol TPA; format: functional, Homo sapiens; how it was run: as §1
[6] = Inhibitory ratio on NOR1-induced NO activation in human Chang liver cells assessed as nitric oxide scavenging activity relative to NOR1; format: functional
How it was run: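 Chang liver cells (normal human hepatic cells) were used with NOR 1, an NO donor, as the NO source. Compounds were tested at 350 nmol. Scavenging of NO generated by NOR 1 is given as an inhibitory ratio. The ratio for NOR 1 alone (positive control, 350 nm) is set at 1.0.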

| Structure (SMILES) | Activity [1] [%] | Activity [2] [%] | Activity [3] [%] | Activity [4] [%] | Activity [5] [%] | Ratio [6] |
| --- | --- | --- | --- | --- | --- | --- |
| C[C@H](CC[C@@H](O[C@@H]1O[C@H](CO[C@@H]2O[C@H](CO)[C@@H](O)[C@H](O)[C@H]2O)[C@@H](O)[C@H](O)[C@H]1O)C(C)(C)O)[C@H]1CC[C@@]2(C)[C@@H]3CC=C4[C@@H](CC[C@H](O[C@@H]5O[C@H](CO)[C@@H](O)[C@H](O)[C@H]5O)C4(C)C)[C@]3(C)CC[C@]12C | 81.9 | 10.6 | 25.7 | 100 | 70 | 1.5 |
| C[C@H](CC[C@@H](O[C@@H]1O[C@H](CO)[C@@H](O)[C@H](O)[C@H]1O)C(C)(C)O)[C@H]1CC[C@@]2(C)[C@@H]3C(=O)C=C4[C@@H](CC[C@H](O[C@@H]5O[C@H](CO)[C@@H](O)[C@H](O)[C@H]5O)C4(C)C)[C@]3(C)[C@H](O)C[C@]12C | 80.8 | 7.7 | 24.4 | 100 | 70 | 1.5 |
| CC1(C)N([O])C(c2ccc(C(=O)O)cc2)=[N+]([O-])C1(C)C |  |  |  |  |  | 8 |
| C[C@H](CC[C@@H](O[C@@H]1O[C@H](CO[C@@H]2O[C@H](CO)[C@@H](O)[C@H](O)[C@H]2O)[C@@H](O)[C@H](O)[C@H]1O)C(C)(C)O)[C@H]1CC[C@@]2(C)[C@@H]3CC=C4[C@@H](CC[C@H](O)C4(C)C)[C@]3(C)C(=O)C[C@]12C | 80.6 | 8.5 | 25 | 100 | 70 | 1.4 |
| C[C@H](CC[C@@H](O[C@@H]1O[C@H](CO[C@@H]2O[C@H](CO)[C@@H](O)[C@H](O)[C@H]2O)[C@@H](O)[C@H](O)[C@H]1O)C(C)(C)O)[C@H]1CC[C@@]2(C)[C@@H]3CC=C4[C@@H](CC[C@H](O[C@@H]5O[C@H](CO[C@@H]6O[C@H](CO)[C@@H](O)[C@H](O)[C@H]6O)[C@@H](O)[C@H](O)[C@H]5O)C4(C)C)[C@]3(C)C(=O)C[C@]12C [11-OXOMOGROSIDE IV A] | 82.5 | 10.3 | 27.3 | 100 | 70 | 1.4 |
| CC1=C(/C=C/C(C)=C/C=C/C(C)=C/C=C/C=C(C)/C=C/C=C(C)/C=C/C2=C(C)CCCC2(C)C)C(C)(C)CCC1 [BETA CAROTENE] |  | 8.6 |  | 100 | 70 |  |
| CC1(C)[C@@H](O[C@H]2O[C@H](C(=O)O)[C@@H](O)[C@H](O)[C@H]2O[C@@H]2O[C@H](C(=O)O)[C@@H](O)[C@H](O)[C@H]2O)CC[C@]2(C)[C@H]3C(=O)C=C4[C@@H]5C[C@@](C)(C(=O)O)CC[C@]5(C)CC[C@@]4(C)[C@]3(C)CC[C@@H]12 [GLYCYRRHIZIN] |  |  |  |  |  | 2.2 |
| C[C@H](CC[C@@H](O)C(C)(C)O[C@@H]1O[C@H](CO)[C@@H](O)[C@H](O)[C@H]1O)[C@H]1CC[C@@]2(C)[C@@H]3CC=C4[C@@H](CC[C@H](O[C@@H]5O[C@H](CO)[C@@H](O)[C@H](O)[C@H]5O)C4(C)C)[C@]3(C)[C@H](O)C[C@]12C [MOGROSIDE II B] | 76 | 7.2 | 26 | 100 | 70 | 1.5 |
| C[C@H](CC[C@@H](O[C@@H]1O[C@H](CO)[C@@H](O)[C@H](O)[C@H]1O)C(C)(C)O)[C@H]1CC[C@@]2(C)[C@@H]3CC=C4[C@@H](CC[C@H](O[C@@H]5O[C@H](CO[C@@H]6O[C@H](CO)[C@@H](O)[C@H](O)[C@H]6O)[C@@H](O)[C@H](O)[C@H]5O)C4(C)C)[C@]3(C)[C@H](O)C[C@]12C [MOGROSIDE III A2] | 75.3 | 5.1 | 24 | 100 | 70 | 1.5 |

— ChEMBL document CHEMBL1139890, “Cucurbitane glycosides from the fruits of Siraitia gros venorii and their inhibitory effects on Epstein-Barr virus activation” (2007)
